For series [1], the system named is Mus musculus. In words: Half life in CD1 mouse at 10 mg/kg, ip. On the set-up: dose 10 mg/kg, route intraperitoneal. It is filed as ADME, organism-based. Particulars: in vivo. Put shortly:
(§1)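 Male CD1 mice were dosed i.p. at 10 mg/kg in 95% PBS containing 0.1% Tween 20 and 5% DMSO. Plasma was sampled at 5–360 or 5–480 min. AUC is in μg.min/mL. Half-life was not calculated where the log concentration–time plot lacked a linear region of at least three points.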

The test system of series [2] is Mus musculus. Nature of the series: AUC in CD1 mouse at 10 mg/kg, ip. It is filed as ADME, organism-based, Plasma. Conditions: in vivo. On the set-up: dose 10 mg/kg, route intraperitoneal. A digest of the protocol:
as §1

Series [3] can be described thus: Aqueous solubility of the compound by turbidimetry. Conditions: buffer. It is filed as physicochemical. A digest of the protocol:
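Turbidimetric aqueous solubility, reported as the final test compound concentration.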

Series [4] has as its system Mus musculus. In words: Cmax in CD1 mouse at 10 mg/kg, ip. It is filed as ADME, organism-based. Also on record: dose 10 mg/kg, route intraperitoneal. Particulars: in vivo. A digest of the protocol:
as §1

The subject of series [5] is Mus musculus. In words: Tmax in CD1 mouse at 10 mg/kg, ip. It is filed as ADME, organism-based. On the set-up: dose 10 mg/kg, route intraperitoneal. Particulars: in vivo. A digest of the protocol: as §1
Series [6] in a line: Half life in mouse liver microsomes. The series is classed as ADME, Microsome. For orientation: Microsomes from liver hold many membrane-bound enzymes, among them those of drug oxidation.
For series [7], the species on record is Mus musculus. Nature of the series: Activation of UTRN promoter in mouse H2K cells assessed as upregulation of UTRN production after 48 hrs by luciferase reporter linked assay. It is filed as functional, cell-based. Put shortly:
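H2K myoblasts stably carrying a utrophin (UTRN) promoter–luciferase reporter were plated 24 h before dosing and exposed to compound for 48 h. Luciferase was read by luminescence (Steady-Glo). The primary screen was at 10 μM and the secondary at six concentrations for EC50, both in triplicate. Non-EC50 values are % of the reference upregulator's maximum, given with the concentration at maximum.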

A short description of series [8]: Half life in human liver microsomes. The series is classed as ADME, Microsome.
The nature of series [9]: Cmax in CD1 mouse at 50 mg/kg, ip. The series is classed as ADME, organism-based. On the set-up: dose 50 mg/kg, route intraperitoneal. Particulars: in vivo. Put shortly:
(§2)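 Male CD1 mice were given 50 mg/kg i.p. in 95% PBS with 0.1% Tween 20 and 5% DMSO. Plasma was sampled at 0.08, 0.25, 0.5, 1, 2, 4, 8 and 24 h in three animals, and values are the mean in ng/mL.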

A short description of series [10]: Tmax in CD1 mouse at 50 mg/kg, ip. Particulars: in vivo. On the set-up: dose 50 mg/kg, route intraperitoneal. It is filed as ADME, organism-based. Put shortly: as §2
For series [11], the species on record is Mus musculus. Nature of the series: Activation of UTRN promoter in mouse H2K cells assessed as upregulation of UTRN production at 10 uM after 72 hrs by RT-PCR analysis. The series is classed as functional. A digest of the protocol:
(§3)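 H2K cells were seeded at 25000 per well, left 24 h, then dosed for 72 h in 1% DMSO final. Total RNA was extracted and reverse transcribed. qPCR used an amplicon spanning the UTRN exon 3–4 boundary, with β-actin as the endogenous control, and was quantified by ΔΔCT. Values are % UTRN relative to DMSO control (=100), with P value.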

The nature of series [12]: AUC in CD1 mouse at 50 mg/kg, ip. The series is classed as ADME, organism-based. Also on record: dose 50 mg/kg, route intraperitoneal. Particulars: plasma. Put shortly:
as §2

Series [13] is filed under the species Mus musculus. Nature of the series: Activation of UTRN promoter in mouse H2K cells assessed as upregulation of UTRN production at 3 uM after 72 hrs by RT-PCR analysis. The series is classed as functional. Put shortly:
as §3

≈ marks a conversion by molar mass, not a printed value.

In general, AUC refers to the area under the concentration-time curve, a measure of exposure. The kinetic solubility is the concentration staying in solution when a stock, usually in DMSO, is diluted into the medium. Broadly, the Cmax is the highest concentration seen after dosing. One may read the Tmax as the time from dosing to the highest level. A word on the half-life: it is the time needed for the level to fall by half in the phase considered. A high value points to slow decline. By EC50 is commonly meant the concentration giving half of the maximal effect. Consider `CC(C)C(=O)Nc1ccc2oc(-c3ccc(Cl)cc3)nc2c1`, for which the t1/2 in [1] is given as 136 min. In addition, the exposure (AUC) in series [2] came to 3820 ng·h/mL. The kinetic solubility in [3] was found to be 3 µM (≈ 0.944 µg/mL). The maximum concentration (Cmax) in series [4] worked out at 2807 ng/mL. Besides, the Tmax in series [5] was 15 min. Also, the half-life was determined as 19.3 min in series [6] and 286 min in series [8]. Besides, in series [7] (Mus musculus, H2K, 48 h), the concentration giving a half-maximal response (EC50) was determined as 400 nM.

Compound `CCS(=O)(=O)c1ccc2oc(-c3ccc4ccccc4c3)nc2c1` [EZUTROMID] showed a maximum concentration (Cmax) in series [9] of 1490 ng/mL. The Tmax in series [10] was 15 min. Besides, the Activity in series [11] turned out to be 143%. The kinetic solubility in series [3] came out at 3 µM (≈ 1.01 µg/mL). The AUC in [12] stood at 7000 ng·h/mL. In addition, the half-life in series [6] stood at 81.5 min; in series [8], 105 min. In addition, the EC50 in series [7] (Mus musculus, H2K, 48 h) amounted to 1800 nM; in series [7] (h2k), 910 nM.

For `Cc1cc2nc(-c3ccc(N)cc3O)oc2cc1C`, in series [1], the t1/2 stood at 40.9 min. In addition, the Activity in series [11] was 144.8%. In [2], the exposure (AUC) was 10 ng·h/mL. Also, in series [3], the solubility (kinetic) turned out to be 1 µM (≈ 0.254 µg/mL). In series [4], this compound showed a peak concentration (Cmax) of 10.9 ng/mL. The Tmax in series [5] was 5 min. Moreover, in [6], the half-life was found to be 22 min. Also, the EC50 in series [7] (Mus musculus, H2K, 48 h) turned out to be 700 nM.

In the case of `CC(C)C(=O)Nc1ccc2oc(-c3ccc(Cl)c(Cl)c3)nc2c1`, the Activity in series [13] worked out at 128.2%. Also, the EC50 in series [7] (Mus musculus, H2K, 48 h) came to 1500 nM.

Values taken from ChEMBL document CHEMBL1772981, “Discovery of 2-arylbenzoxazoles as upregulators of utrophin production for the treatment of Duchenne muscular dystrophy” (J Med Chem, 2011).
